Source: the RNAGym collection of RNA variant scans (doi:10.1126/science.aae0568)
Fewer inactive variants are shown than the library holds.

B1: tRNA (parent)
chain: GUUCCGUUGGCGUAAUGGUAACGCGUCUCCCUCCUAAGGAGAAGACUGCGGGUUCGAGUCCCGUACGGAACG

Variants of: B1
Assay: yeast fitness relative to wild type (ratio to wild type); higher = fitter; tRNA-Arg(CCU), competitive growth, 37 C, YPD
How it was run: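 Variants of the tRNA-Arg(CCU) gene, chemically synthesised with a 3% per-site mutation rate at 69 sites, were placed at the native genomic locus in Saccharomyces cerevisiae. The pooled strains were competed in YPD at 37°C for 24 hours in six parallel replicates. Gene amplicons from the start population and from each end population were read by 100-nucleotide paired-end sequencing. Darwinian fitness relative to wild type came from changes in genotype frequencies; genotypes needed ≥ 100 starting reads, and estimates < 0.5 were set to 0.5.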

Row | Variant | yeast fitness
1 | U8A C29G U32C | ≤ 0.5
2 | U8A C27U A40G C49U C55G | 0.554
3 | U7G G50A | 0.858
4 | U8A A15U C27G A36G G38U | ≤ 0.5
5 | U8A A14U G17A G25A | ≤ 0.5
6 | U8A A15U A20U G25C C29A A40C G50A | ≤ 0.5
7 | U8A A70C | 0.776
8 | U8A A37C A43U G63A | 0.561
9 | U7G C27G U28G G68A | ≤ 0.5
10 | U7G C31U U47C | 0.536
11 | U7G G10C C33U C60G G67A | ≤ 0.5
12 | U7G C29G U35C C46U | ≤ 0.5
13 | U8A A15C G18C | 0.575
14 | U7G C22A C61G | ≤ 0.5
15 | U8A C11U G25A C33A A40U C61A C62U | ≤ 0.5
16 | U7G U28G C34U G38A | ≤ 0.5
17 | U8A C11U A70C | 0.622
18 | U8A A15C U26A C33A C61A U64A | ≤ 0.5
19 | U8A C22U U59A | ≤ 0.5
20 | U8A C29U C62U A70U | ≤ 0.5
21 | U7G G18C | 0.686
22 | U7G U26A G63A | ≤ 0.5
23 | U8A C11A C66U | 0.585
24 | U7G C27G U28G G52C G58C A65U A70C | ≤ 0.5

Row | Variant | yeast fitness
25 | U8A A14G C24G A45C C62U | ≤ 0.5
26 | U8A C22U C49U A69C A70C | 0.545
27 | U8A C11U A43U C61A A65U | ≤ 0.5
28 | U8A A15C G18C C49U U64A A69U | 0.651
29 | U8A A36G A40C U47A | ≤ 0.5
30 | U7G C60A A70C | 0.551
31 | U7G G41C C49G U59G G63A C66U | ≤ 0.5
32 | U7G U13C A57U | ≤ 0.5
33 | U7G A65C | 0.998
34 | U7G G39C A42G | ≤ 0.5
35 | U8A C27A U47C | 0.558
36 | U8A A14U C22U | 0.592
37 | U7G C22U C49G G50C | 0.512
38 | U7G A40C | 0.807
39 | U8A A15C G18C C49U C62U | ≤ 0.5
40 | U8A A21G C24A C30A A45U U47C C49A | 0.572
41 | U7G C33A A69G | 0.598
42 | U8A A15U C29U G38C | ≤ 0.5
43 | U8A A15G G50C C55U C60G A69G | ≤ 0.5
44 | U8A A37C A43U | 0.541
45 | U8A C29U | 0.692
46 | U8A C29G A40G A70G | ≤ 0.5
47 | U7G C22A U64C | ≤ 0.5
48 | U7G G38C C60G | ≤ 0.5

Row | Variant | yeast fitness
49 | U8A C11U A21C A69C | ≤ 0.5
50 | U7G G38C | 0.591
51 | U7G C11G C34U G41A U54C U64C | ≤ 0.5
52 | U8A C29A G39A | ≤ 0.5
53 | U7G C34U C60A | ≤ 0.5
54 | U7G C27U C33U G50C U53A A57U A65U | ≤ 0.5
55 | U7G C30A G48A | 0.673
56 | U7G G41A G48A | 0.911
57 | U8A A36U G68C | ≤ 0.5
58 | U7G A43U A65C | 1
59 | U7G A43C G58C | 0.648
60 | U7G A40U A43U G44A A45U U53A | 0.61
61 | U7G A36U C60U | ≤ 0.5
62 | U7G G25C G67A | 0.682
63 | U7G C29G C46U | 0.546
64 | U7G C31U G39A C55U G68C | ≤ 0.5
65 | U7G C34A G44C G51A | ≤ 0.5
66 | U8A C29G C62G | 0.576
67 | U7G C29A | 0.649
68 | U7G A36G A45U | ≤ 0.5
69 | U7G C55U | 0.855
70 | U7G C55A | 0.665
71 | U8A A15G C27A G56A | ≤ 0.5
72 | U7G C29A C30A U54A A57G U64A | 0.561

Row | Variant | yeast fitness
73 | U7G A40U G63A | 0.66
74 | U7G G10C C22G | ≤ 0.5
75 | U8A C22G A43U G52A U54C G56U U64C | ≤ 0.5
76 | U7G C61U C66A | 0.626
77 | U7G A43G C60U C62U A70C | ≤ 0.5
78 | U8A A36U C55G U59C A69C | 0.794
79 | U8A A40G C49G U54A C55A | ≤ 0.5
80 | U7G C22U U26C U64G G67C | ≤ 0.5
81 | U7G C60A A69G | ≤ 0.5
82 | U8A A40G A42U A45U U59G G68A | ≤ 0.5
83 | U8A C22G U35C A70G | ≤ 0.5
84 | U7G C46A C61G A69G | ≤ 0.5
85 | U7G C11G C34U G41A A70U | ≤ 0.5
86 | U8A C30G C61A | ≤ 0.5
87 | U7G A43G C46G A69U | ≤ 0.5
88 | U7G A42C G44C G67C | ≤ 0.5
89 | U7G C30U C60U A69C | 0.576
90 | U7G C11U G12C C33U C61G C62G | ≤ 0.5
91 | U7G G25A | 0.799
92 | U7G U26C C31A G38C | 0.561
93 | U8A A42C | 0.648
94 | U7G U13A A42G C66G G67C | ≤ 0.5
95 | U8A C29A U47C | ≤ 0.5
96 | U8A A15U A20C A45G | ≤ 0.5

Row | Variant | yeast fitness
97 | U8A C27G A42U | ≤ 0.5
98 | U8A C29G A65G C66G | 0.57
99 | U7G C27U G68A | ≤ 0.5
100 | U7G G23A A36U G39C | ≤ 0.5
101 | U8A C30U A40U G52C | ≤ 0.5
102 | U7G C27A A36C A42U | 0.532
103 | U8A C29U G51C A57G | ≤ 0.5
104 | U7G C27G U28G C66U | ≤ 0.5
105 | U8A C24U A40U A42G A45U | ≤ 0.5
106 | U8A C27U A42G | ≤ 0.5
107 | U7G C27U C33U | ≤ 0.5
108 | U7G C62G A69G | ≤ 0.5
109 | U7G G12C A14C A15G A37C A57U | ≤ 0.5
110 | U7G C61U G63A C66A | ≤ 0.5
111 | U7G A37G C49A | ≤ 0.5
112 | U8A A14U G17A C27U | ≤ 0.5
113 | U7G C27U C49U | 0.59
114 | U8A C29U C30G | ≤ 0.5
115 | U7G G56C C60U G67C | ≤ 0.5
116 | U8A A45G A65U | ≤ 0.5
117 | U7G U59C | 0.871
118 | U8A A14C C31A G41C C49A G56A | 0.668
119 | U7G G23C C30G A36U C61U | ≤ 0.5
120 | U8A A20C A42U | ≤ 0.5

Row | Variant | yeast fitness
121 | U8A A37C U53C | 0.545
122 | U7G A36C G67A | ≤ 0.5
123 | U8A A36G G67C | ≤ 0.5
124 | U7G C29G C30U C46U | 0.534
125 | U8A C30G C62U G67C | 0.546
126 | U7G G39A C66U | ≤ 0.5
127 | U7G A57G G68U | ≤ 0.5
128 | U8A C11U A21C G56C G68C | ≤ 0.5
129 | U7G G10A C27U G68A | ≤ 0.5
130 | U7G C11G C30G G41C | ≤ 0.5
131 | U8A C29G C60U G67A A69U | ≤ 0.5
132 | U7G C46U C60A | ≤ 0.5
133 | U7G C22A U53C | ≤ 0.5
134 | U7G U8C C11G C34U G41A | 0.547
135 | U7G C11U G12C C33U U64A G68C | ≤ 0.5
136 | U8A A15G C27A G67A | ≤ 0.5
137 | U8A C24A G52C | ≤ 0.5
138 | U7G C29U A36U | ≤ 0.5
139 | U8A A36U | 0.559
140 | U7G G10C C22G C55A | ≤ 0.5
141 | U8A A40G C62A | ≤ 0.5
142 | U7G C11G C34U C49U U59C C62G | ≤ 0.5
143 | U8A C11A | 0.674
144 | U8A A14U | 0.534

Row | Variant | yeast fitness
145 | U7G A43C U64A | 0.682
146 | U7G C49A C61U G67C | ≤ 0.5
147 | U7G U32A C61G | ≤ 0.5
148 | U8A A43U C49U C55A | ≤ 0.5
149 | U7G A42C C62U | 0.651
150 | U8A C27A | 0.625
151 | U8A A15G C27A U47G G68U | ≤ 0.5
152 | U7G G52A | 0.723
153 | U7G A36U A70U | 0.544
154 | U8A A43U A70G | 0.532
155 | U7G C34A A36U G52A C60A | ≤ 0.5
156 | U7G C33U C55G | ≤ 0.5
157 | U8A A15U A21G C34A A37G | 0.51
158 | U8A A40U | 0.707
159 | U8A A37G A42U U54C | ≤ 0.5
160 | U7G C62A | 0.612
161 | U7G C30A C55A | ≤ 0.5
162 | U8A C11A C24U A40U | ≤ 0.5
163 | U7G C22U C24G A65U C66U | ≤ 0.5
164 | U7G U8A A14G C62U A65U | ≤ 0.5
165 | U8A C24A C30U G48C | ≤ 0.5
166 | U8A A42U A43U | 0.58
167 | U7G C34A G44C G51A C62A | ≤ 0.5
